Test results from ChEMBL document CHEMBL1125042, “Hypolipidemic activity of rifamycin derivatives” (J Med Chem, 1990).
Converted amounts (≈) assume the structure as drawn.

What was measured:
[1] = tested on: Rattus norvegicus; experiment: Tested for hypolipidemic activity in male rats, cholesterol was determined in serum at 10 mg/kg; type: functional
In short: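 Groups of eight male Wistar rats (200–230 g) dosed orally in PEG 400, either daily for 7 days (killed 24 h after the last dose) or for 4 days with a second dose on day 4 (killed 16 h later). Fasted 16 h. Paired sera pooled, lipoproteins separated by ultracentrifugation (1.006 and 1.040 g/cm³), HDL taken as the infranatant. Cholesterol measured enzymatically; % vs vehicle, mean ± SEM of four pools.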

[2] = tested on: Rattus norvegicus; experiment: Hypolipidemic activity was determined in male rats, and high-density lipoprotein level was determined at 10 mg/kg; type: functional
In short: (§1)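 Male Wistar rats (200–230 g), eight per group, were dosed orally in PEG 400 at 8 a.m. for 4 days, plus a second dose at 4 p.m. on day 4. Rats were fasted 16 h and killed 16 h after the last dose. Sera from pairs of rats were pooled. LDL (up to 1.040 g/cm³) was separated by ultracentrifugation and the HDL infranatant taken. Cholesterol was measured enzymatically. Results are % versus vehicle control, mean ± SEM of four pools, Student's t test.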

[3] = tested on: Rattus norvegicus; experiment: Hypolipidemic activity was determined in male rats, and low-density lipoprotein level was determined at 10 mg/kg; type: functional; in short: as §1
[4] = Inhibitory activity against RNA polymerase was determined; design: species or system Escherichia coli
In short: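 E. coli DNA-dependent RNA polymerase inhibition measured in vitro on ether-extracted, permeabilized E. coli cells.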

[5] = tested on: Rattus norvegicus; experiment: Hypolipidemic activity was determined by measuring the % serum HDL in hypercholesterolemic RICO rat at a dose of 10 mg/kg; type: functional, organism-based; design: dose 10 mg/kg
In short: (§2)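 Genetically hypercholesterolemic RICO rats (Tif:RAI,f,SPF) were dosed orally for 7 days. Sera were collected after a 16 h fast and pooled in pairs. LDL (1.006–1.040 g/cm³) and HDL infranatant were separated by ultracentrifugation. Cholesterol and triglycerides were measured enzymatically. Results are % change versus vehicle control, mean ± SEM of four pools.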

[6] = tested on: Rattus norvegicus; experiment: Hypolipidemic activity was determined by measuring the % serum HDL in hypercholesterolemic RICO rat at a dose of 3 mg/kg; type: functional, organism-based; design: dose 3 mg/kg; in short: as §2
[7] = tested on: Rattus norvegicus; experiment: Hypolipidemic activity was determined by measuring the % serum HDL in hypercholesterolemic RICO rat at a dose of 30 mg/kg; type: functional, organism-based; design: dose 30 mg/kg; in short: as §2
[8] = tested on: Rattus norvegicus; experiment: Hypolipidemic activity was determined by measuring the % serum HDL in normal rat at a dose of 1 mg/kg; type: functional, organism-based; design: dose 1 mg/kg
In short: (§3)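 Normal male Wistar rats (200–230 g), eight per group, were dosed orally in PEG 400 once daily for 7 days. They were fasted 16 h and killed 24 h after the last dose. Serum from pairs was pooled and LDL/HDL fractions were ultracentrifuged. Cholesterol and triglycerides were measured enzymatically. Results are % versus vehicle control, mean ± SEM of four pools, Student's t test.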

[9] = tested on: Rattus norvegicus; experiment: Hypolipidemic activity was determined by measuring the % serum HDL in normal rat at a dose of 3 mg/kg; type: functional, organism-based; design: dose 3 mg/kg; in short: as §3
[10] = tested on: Rattus norvegicus; experiment: Hypolipidemic activity was determined by measuring the % serum HDL in normal rat at a dose of 30 mg/kg; type: functional, organism-based; design: dose 30 mg/kg; in short: as §3
[11] = tested on: Rattus norvegicus; experiment: Hypolipidemic activity was determined by measuring the % serum HDL-cholesterol in normal rat at the specified dose of 10 mg/kg; type: functional, organism-based; design: dose 10 mg/kg
In short: (§4)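 Male Wistar rats (200–230 g, n=8 per group) were given oral doses in PEG 400 and fasted 16 h before being killed under pentothal. Paired sera were pooled with 0.05% EDTA and 0.01% thimerosal, and LDL/HDL were separated by ultracentrifugation. Cholesterol was measured enzymatically. Results are % versus vehicle control, mean ± SEM of four serum pools, Student's t test.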

[12] = tested on: Rattus norvegicus; experiment: Hypolipidemic activity was determined by measuring the % serum HDL-cholesterol in normal rat at the specified dose of 30 mg/kg; type: functional, organism-based; design: dose 30 mg/kg; in short: as §4
[13] = tested on: Rattus norvegicus; experiment: Hypolipidemic activity was determined by measuring the % serum cholesterol in hypercholesterolemic RICO rat at a dose of 10 mg/kg; type: functional, organism-based; design: dose 10 mg/kg; in short: as §2
[14] = tested on: Rattus norvegicus; experiment: Hypolipidemic activity was determined by measuring the % serum cholesterol in hypercholesterolemic RICO rat at a dose of 3 mg/kg; type: functional, organism-based; design: dose 3 mg/kg; in short: as §2
[15] = tested on: Rattus norvegicus; experiment: Hypolipidemic activity was determined by measuring the % serum cholesterol in hypercholesterolemic RICO rat at a dose of 30 mg/kg; type: functional, organism-based; design: dose 30 mg/kg; in short: as §2
[16] = tested on: Rattus norvegicus; experiment: Hypolipidemic activity was determined by measuring the % serum cholesterol in normal rat at a dose of 1 mg/kg; type: functional, organism-based; design: dose 1 mg/kg; in short: as §3
[17] = tested on: Rattus norvegicus; experiment: Hypolipidemic activity was determined by measuring the % serum cholesterol in normal rat at a dose of 10 mg/kg; type: functional, organism-based; design: dose 10 mg/kg; in short: as §3
[18] = tested on: Rattus norvegicus; experiment: Hypolipidemic activity was determined by measuring the % serum cholesterol in normal rat at a dose of 3 mg/kg; type: functional, organism-based; design: dose 3 mg/kg; in short: as §3
[19] = tested on: Rattus norvegicus; experiment: Hypolipidemic activity was determined by measuring the % serum cholesterol in normal rat at a dose of 30 mg/kg; type: functional, organism-based; design: dose 30 mg/kg; in short: as §3
[20] = tested on: Rattus norvegicus; experiment: Hypolipidemic activity was determined by measuring the % serum cholesterol in rat at the specified dose of 10 mg/kg; type: functional, organism-based; design: dose 10 mg/kg; in short: as §4
[21] = tested on: Rattus norvegicus; experiment: Hypolipidemic activity was determined by measuring the % serum cholesterol in rat at the specified dose of 30 mg/kg; type: functional, organism-based; design: dose 30 mg/kg; in short: as §4
[22] = tested on: Rattus norvegicus; experiment: Hypolipidemic activity was determined by measuring the % serum LDL-cholesterol in hypercholesterolemic RICO rat at a dose of 10 mg/kg; type: functional, organism-based; design: dose 10 mg/kg; in short: as §2
[23] = tested on: Rattus norvegicus; experiment: Hypolipidemic activity was determined by measuring the % serum LDL-cholesterol in hypercholesterolemic RICO rat at a dose of 3 mg/kg; type: functional, organism-based; design: dose 3 mg/kg; in short: as §2
[24] = tested on: Rattus norvegicus; experiment: Hypolipidemic activity was determined by measuring the % serum LDL-cholesterol in hypercholesterolemic RICO rat at a dose of 30 mg/kg; type: functional, organism-based; design: dose 30 mg/kg; in short: as §2
[25] = tested on: Rattus norvegicus; experiment: Hypolipidemic activity was determined by measuring the % serum LDL in normal rat at a dose of 1 mg/kg; type: functional, organism-based; design: dose 1 mg/kg; in short: as §3
[26] = tested on: Rattus norvegicus; experiment: Hypolipidemic activity was determined by measuring the % serum LDL in normal rat at a dose of 10 mg/kg; type: functional, organism-based; design: dose 10 mg/kg; in short: as §3
[27] = tested on: Rattus norvegicus; experiment: Hypolipidemic activity was determined by measuring the % serum LDL in normal rat at a dose of 3 mg/kg; type: functional, organism-based; design: dose 3 mg/kg; in short: as §3
[28] = tested on: Rattus norvegicus; experiment: Hypolipidemic activity was determined by measuring the % serum LDL in normal rat at a dose of 30 mg/kg; type: functional, organism-based; design: dose 30 mg/kg; in short: as §3
[29] = tested on: Rattus norvegicus; experiment: Hypolipidemic activity was determined by measuring the % serum triglycerides in normal rat at a dose of 3 mg/kg; type: functional, organism-based; design: dose 3 mg/kg; in short: as §3
[30] = tested on: Rattus norvegicus; experiment: Hypolipidemic activity was determined by measuring the % serum triglycerides in normal rat at a dose of 30 mg/kg; type: functional, organism-based; design: dose 30 mg/kg; in short: as §3
[31] = tested on: Rattus norvegicus; experiment: Hypolipidemic activity was determined by measuring the % serum LDL-cholesterol in normal rat at the specified dose of 30 mg/kg; type: functional, organism-based; design: dose 30 mg/kg; in short: as §4
[32] = tested on: Rattus norvegicus; experiment: Hypolipidemic activity was determined by measuring the % serum triglycerides in hypercholesterolemic RICO rat at a dose of 10 mg/kg; type: functional, organism-based; design: dose 10 mg/kg; in short: as §2
[33] = tested on: Rattus norvegicus; experiment: Hypolipidemic activity was determined by measuring the % serum triglycerides in hypercholesterolemic RICO rat at a dose of 3 mg/kg; type: functional, organism-based; design: dose 3 mg/kg; in short: as §2
[34] = tested on: Rattus norvegicus; experiment: Hypolipidemic activity was determined by measuring the % serum triglycerides in hypercholesterolemic RICO rat at a dose of 30 mg/kg; type: functional, organism-based; design: dose 30 mg/kg; in short: as §2
[35] = tested on: Rattus norvegicus; experiment: Hypolipidemic activity was determined by measuring the % serum LDL-cholesterol in normal rat at the specified dose of 10 mg/kg; type: functional, organism-based; design: dose 10 mg/kg; in short: as §4
[36] = tested on: Rattus norvegicus; experiment: Hypolipidemic activity was determined by measuring the % serum triglycerides in normal rat at a dose of 1 mg/kg; type: functional, organism-based; design: dose 1 mg/kg; in short: as §3
[37] = tested on: Rattus norvegicus; experiment: Hypolipidemic activity was determined by measuring the % serum triglycerides in normal rat at a dose of 10 mg/kg; type: functional, organism-based; design: dose 10 mg/kg; in short: as §3
[38] = tested on: Staphylococcus aureus; experiment: Antibacterial activity against Staphylococcus aureus 10B; type: functional
In short: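 Agar dilution on DST agar with 2-fold drug dilutions. Inoculum of 10⁴ viable S. aureus 10B was taken from liquid-nitrogen stock, thawed 30 min and not subcultured. It was applied by multipoint replicator and incubated overnight at 37 °C. MIC is the lowest concentration inhibiting growth relative to control cultures.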

[39] = tested on: Rattus norvegicus; experiment: Hypolipidemic activity was determined by measuring the % serum HDL in normal rat at a dose of 10 mg/kg; type: functional, organism-based; design: dose 10 mg/kg; in short: as §3

- IC50 [4]: > 100 µg/mL
- MIC [38]: 64 µg/mL (≈ 59.2 µM)
SMILES: COC1/C=C/OC2(C)Oc3c(C)c(OC(=O)C(C)(C)C)c4c(c3C2=O)C(=O)C(N2CCN(Cc3c(C)cc(C)cc3C)CC2)=C(C4=O)N(C(=O)C(C)(C)C)C(=O)/C(C)=C\C=C\C(C)C(O)C(C)C(O)C(C)C(OC(C)=O)C1C (centres undefined)
- Activity [1]: -30%
- Activity [2]: -33%
- Activity [3]: -55%
- Serum HDL-cholesterol [5]: -24%
- Serum HDL-cholesterol [6]: -6%
- Serum HDL-cholesterol [7]: -45%
- Serum HDL-cholesterol [8]: 0%
- Serum HDL-cholesterol [9]: -4%
- Serum HDL-cholesterol [10]: -34%
- Serum HDL-cholesterol [11]: -11%
- Serum HDL-cholesterol [12]: -27%
- Serum cholesterol [13]: -29%
- Serum cholesterol [14]: -12%
- Serum cholesterol [15]: -50%
- Serum cholesterol [16]: -5%
- Serum cholesterol [17]: -19%
- Serum cholesterol [18]: -4%
- Serum cholesterol [19]: -27%
- Serum cholesterol [20]: -16%
- Serum cholesterol [21]: -33%
- Serum LDL-cholesterol [22]: -53%
- Serum LDL-cholesterol [23]: -35%
- Serum LDL-cholesterol [24]: -69%
- Serum LDL-cholesterol [25]: -8%
- Serum LDL-cholesterol [26]: -56%
- Serum LDL-cholesterol [27]: -34%
- Serum LDL-cholesterol [28]: -51%
- Serum triglyceride [29]: 14%
- Serum triglyceride [30]: -22%
- Serum LDL-cholesterol [31]: -68%
- Serum triglyceride [32]: -32%
- Serum triglyceride [33]: -11%
- Serum triglyceride [34]: -47%
- Serum LDL-cholesterol [35]: -26%
- Serum triglyceride [36]: 14%
- Serum triglyceride [37]: -17%
- Serum HDL-cholesterol [39]: -21%
